Laboratory results taken from ChEMBL document CHEMBL1128245, “Dual-acting thromboxane receptor antagonist/synthase inhibitors: synthesis and biological properties of [2-substituted-4-(3-pyridyl)-1,3-dioxan-5-yl] alkenoic acids” (J Med Chem, 1995).

How the values were obtained:
Homo sapiens = species on record: Homo sapiens; test: In vitro inhibition of U-46,619-induced aggregation of unwashed human platelets.; type: functional; settings: Homo sapiens; read-out: pA2 (converted)
Outline: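 Citrated (3.2%) human venous blood spun at 200g for 10 min. Platelet-rich plasma aggregated with U46619 with or without several antagonist concentrations.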

Rattus norvegicus [1] = test: Ex vivo […] (TXA2 synthase) inhibitory activity after 3 hr of oral dosing (10 mg/kg) in the rat; type: functional
Outline: (§1)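 Rats (n = 6) gavaged, anesthetized, aortic blood taken at 1, 3 or 5 h after dosing. A blood aliquot was challenged with collagen and TXB2 measured by radioimmunoassay; expressed as % inhibition of TXA2 synthase (±SEM).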

Rattus norvegicus [2] = test: Ex vivo […] (TXA2 synthase) inhibitory activity after 5 hr of oral dosing (10 mg/kg) in the rat; type: functional; outline: as §1
Rattus norvegicus [3] = test: Ex vivo […] (TXA2 synthase) inhibitory activity after 1 hr of oral dosing (10 mg/kg) in the rat; type: functional; outline: as §1
Rattus norvegicus [4] = test: Ex vivo TXA2 ([…]) antagonist activity was determined for U-46,619 induced aggregation (dose ratio) after 1 hr of oral dosing (10 mg/kg) in the rat; type: functional
Outline: (§2)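 Conscious rats (n = 6) dosed by oral gavage, then anesthetized and bled from the abdominal aorta at 1, 3 or 5 h. Platelet-rich plasma aggregated with U46619 before and after dosing to give a U46619 dose ratio. ">" values mark the maximum dose ratio achievable at the top U46619 concentration (1 × 10^-4 M).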

Rattus norvegicus [5] = test: Ex vivo TXA2 ([…]) antagonist activity was determined for U-46,619 induced aggregation (dose ratio) after 3 hr of oral dosing (10 mg/kg) in the rat; type: functional; outline: as §2
Rattus norvegicus [6] = test: Ex vivo TXA2 ([…]) antagonist activity was determined for U-46,619 induced aggregation (dose ratio) after 5 hr of oral dosing (10 mg/kg) in the rat; type: functional; outline: as §2
Thromboxane-A synthase = target: T1, Thromboxane-A synthase (Homo sapiens, UniProt P24557); test: In vitro Inhibition of thromboxane synthase from human blood platelet microsomes
T1 sequence (P24557 whole entry): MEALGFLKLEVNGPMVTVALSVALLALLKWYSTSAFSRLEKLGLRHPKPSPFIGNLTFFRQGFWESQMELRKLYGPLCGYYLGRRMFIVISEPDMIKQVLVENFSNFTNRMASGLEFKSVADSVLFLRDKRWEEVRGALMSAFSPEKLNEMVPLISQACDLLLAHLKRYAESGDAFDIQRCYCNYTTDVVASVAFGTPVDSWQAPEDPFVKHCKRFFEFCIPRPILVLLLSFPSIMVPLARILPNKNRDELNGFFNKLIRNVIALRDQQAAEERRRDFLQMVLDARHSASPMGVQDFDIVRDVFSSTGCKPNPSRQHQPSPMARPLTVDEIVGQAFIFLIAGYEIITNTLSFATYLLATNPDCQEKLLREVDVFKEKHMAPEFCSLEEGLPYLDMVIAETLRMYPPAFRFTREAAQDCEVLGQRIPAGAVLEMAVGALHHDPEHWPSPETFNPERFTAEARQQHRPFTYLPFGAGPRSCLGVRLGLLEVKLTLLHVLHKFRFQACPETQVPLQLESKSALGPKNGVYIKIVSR
Outline: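 Human blood platelet microsomes incubated with [1-14C]arachidonic acid with or without inhibitor. Conversion to labeled thromboxane B2 quantified radiochromatographically. n = 2.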

Prostacyclin synthase = target: T2, Prostacyclin synthase (Homo sapiens, UniProt Q16647); test: In vitro inhibition of Prostaglandin I2 synthase in cultured human endothelial cells
T2 sequence (Q16647 whole entry): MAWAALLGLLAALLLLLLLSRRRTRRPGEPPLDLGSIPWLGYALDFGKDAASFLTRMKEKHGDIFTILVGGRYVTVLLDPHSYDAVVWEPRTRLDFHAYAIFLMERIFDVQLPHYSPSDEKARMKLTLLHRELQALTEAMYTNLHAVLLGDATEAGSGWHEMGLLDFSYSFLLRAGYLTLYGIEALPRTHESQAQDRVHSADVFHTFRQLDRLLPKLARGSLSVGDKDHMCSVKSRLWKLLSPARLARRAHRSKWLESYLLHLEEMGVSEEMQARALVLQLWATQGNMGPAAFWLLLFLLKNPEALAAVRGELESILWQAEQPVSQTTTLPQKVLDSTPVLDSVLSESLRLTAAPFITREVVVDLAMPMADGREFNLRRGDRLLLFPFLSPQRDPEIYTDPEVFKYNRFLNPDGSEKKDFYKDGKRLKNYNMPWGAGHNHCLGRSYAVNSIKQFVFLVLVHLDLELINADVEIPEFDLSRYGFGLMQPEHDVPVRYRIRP

[7] = system: Thromboxane-A synthase (Canis familiaris); test: Ex vivo […] (TXA2 synthase) inhibitory activity after 5 hr of oral dosing (1 mg/kg) in the dog; settings: Canis lupus familiaris
[8] = system: Thromboxane-A synthase (Canis familiaris); test: Ex vivo […] (TXA2 synthase) inhibitory activity after 8 hr of oral dosing (1 mg/kg) in the dog; settings: Canis lupus familiaris
[9] = system: Thromboxane-A synthase (Canis familiaris); test: Ex vivo […] (TXA2 synthase) inhibitory activity after 24 hr of oral dosing (1 mg/kg) in the dog; settings: Canis lupus familiaris

IC50 (Thromboxane-A synthase) [nM] | IC50 (Prostacyclin synthase) [nM] | inhibition [7] [%] | inhibition [8] [%] | inhibition [9] [%] | Compound | Kb (Homo sapiens) [nM] | Inhibition (Rattus norvegicus [1]) [%] | Inhibition (Rattus norvegicus [2]) [%] | Inhibition (Rattus norvegicus [3]) [%] | Antagonist activity (Rattus norvegicus [4]) | Antagonist activity (Rattus norvegicus [5]) | Antagonist activity (Rattus norvegicus [6])
< 10 | < 1000 |  |  |  | CC(C)(Oc1ccccc1[N+](=O)[O-])C1OCC(C/C=C\CCC(=O)O)C(c2cccnc2)O1 (centres undefined) | 11.2 | 75.8 | 63.2 | 85.5 | >57 | 9 | 3
51 | 2000 |  |  |  | CC(C)(Oc1ccc(F)cc1)C1OCC(C/C=C\CCC(=O)O)C(c2cccnc2)O1 (centres undefined) | 120 | 80 | 83 | 93.2 | 6 | 4 | 4
54 | > 100000 | 91 | 84 | 82.6 | N#Cc1ccccc1C1OCC(C/C=C\CCC(=O)O)C(c2cccnc2)O1 (centres undefined) | 245 |  |  |  |  |  | 
